Experimental data taken from ChEMBL document CHEMBL1152835, “Synthesis and QSAR modeling of 2-acetyl-2-ethoxycarbonyl-1-[4(4'-arylazo)-phenyl]-N,N-dimethylaminophenyl aziridines as potential antibacterial agents” (2009).
Converted amounts (≈) assume the structure as drawn.

What was measured:
Type in all cases: functional
[1] = test system: Staphylococcus aureus; experiment: Antibacterial activities against Staphylococcus aureus ATCC 2943 after 16 to 24 hrs by twofold serial dilution method
Outline: (§1)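 Agar twofold serial dilution; compounds from DMF stock. Inoculum about 10⁷ CFU/ml taken from log-phase broth culture. Plates in triplicate, incubated at 37 °C for 16–24 h. Azinomycin run under the same conditions as control drug. MIC = lowest concentration giving no visible growth.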

[2] = test system: Escherichia coli; experiment: Antibacterial activities against Escherichia coli ATCC 13067 after 16 to 24 hrs by twofold serial dilution method; outline: as §1
[3] = test system: Bacillus subtilis; experiment: Antibacterial activities against Bacillus subtilis ATCC 6633 after 16 to 24 hrs by twofold serial dilution method; conditions: for MIC: Bacillus subtilis, ATCC 6633; outline: as §1
[4] = test system: Brevundimonas diminuta; experiment: Antibacterial activities against Pseudomonas diminuta MTCC 3361 after 16 to 24 hrs by twofold serial dilution method; outline: as §1

CCOC(=O)C1(C(C)=O)C(c2ccc(N(C)C)cc2)N1c1ccc(/N=N/c2ccc(O)cc2)cc1 (stereo not drawn)
-logMIC [1]: 4.13 | -logMIC [2]: 4.094 | -logMIC [3]: 4.212 | MIC [3]: 0.0614 ng/mL (≈ 0.13 nM) | -logMIC [4]: 4.183

CCOC(=O)C1(C(C)=O)C(c2ccc(N(C)C)cc2)N1c1ccc(/N=N/c2cccc(Cl)c2)cc1 (stereo not drawn)
-logMIC [1]: 4.329 | -logMIC [2]: 4.276 | -logMIC [3]: 4.46 | MIC [3]: 0.0347 ng/mL (≈ 0.0706 nM) | -logMIC [4]: 4.412

CCOC(=O)C1(C(C)=O)C(c2ccc(N(C)C)cc2)N1c1ccc(/N=N/c2ccc(C(=O)O)cc2)cc1 (stereo not drawn)
-logMIC [1]: 4.357 | -logMIC [2]: 4.301 | -logMIC [3]: 4.495 | MIC [3]: 0.032 ng/mL (≈ 0.0639 nM) | -logMIC [4]: 4.444

CCOC(=O)C1(C(C)=O)C(c2ccc(N(C)C)cc2)N1c1ccc(/N=N/c2ccccc2)cc1 (stereo not drawn)
-logMIC [1]: 4.079 | -logMIC [2]: 4.046 | -logMIC [3]: 4.154 | MIC [3]: 0.0701 ng/mL (≈ 0.154 nM) | -logMIC [4]: 4.128

CCOC(=O)C1(C(C)=O)C(c2ccc(N(C)C)cc2)N1c1ccc(/N=N/c2ccc(C)cc2)cc1 (stereo not drawn)
-logMIC [4]: 4.591

CCOC(=O)C1(C(C)=O)C(c2ccc(N(C)C)cc2)N1c1ccc(/N=N/c2cccc(C)c2)cc1 (stereo not drawn)
-logMIC [1]: 4.292 | -logMIC [2]: 4.241 | -logMIC [3]: 4.442 | MIC [3]: 0.0361 ng/mL (≈ 0.0768 nM) | -logMIC [4]: 4.371

CCOC(=O)C1(C(C)=O)C(c2ccc(N(C)C)cc2)N1c1ccc(/N=N/c2ccc(Cl)cc2)cc1 (stereo not drawn)
-logMIC [1]: 4.276 | -logMIC [2]: 4.228 | -logMIC [3]: 4.39 | MIC [3]: 0.0407 ng/mL (≈ 0.083 nM) | -logMIC [4]: 4.348

CCOC(=O)C1(C(C)=O)C(c2ccc(N(C)C)cc2)N1c1ccc(/N=N/c2ccccc2OC)cc1 (stereo not drawn)
-logMIC [4]: 4.421

CCOC(=O)C1(C(C)=O)C(c2ccc(N(C)C)cc2)N1c1ccc(/N=N/c2cccc(OC)c2)cc1 (stereo not drawn)
-logMIC [1]: 4.431 | -logMIC [2]: 4.364 | -logMIC [3]: 4.607 | MIC [3]: 0.0247 ng/mL (≈ 0.0508 nM) | -logMIC [4]: 4.54

CCOC(=O)C1(C(C)=O)C(c2ccc(N(C)C)cc2)N1c1ccc(/N=N/c2cccc(Br)c2)cc1 (stereo not drawn)
-logMIC [4]: 4.378

CCOC(=O)C1(C(C)=O)C(c2ccc(N(C)C)cc2)N1c1ccc(/N=N/c2cccc(O)c2)cc1 (stereo not drawn)
-logMIC [1]: 4.155 | -logMIC [2]: 4.118 | -logMIC [3]: 4.243 | MIC [3]: 0.0571 ng/mL (≈ 0.121 nM) | -logMIC [4]: 4.212

CCOC(=O)C1(C(C)=O)C(c2ccc(N(C)C)cc2)N1c1ccc(/N=N/c2cccc([N+](=O)[O-])c2)cc1 (stereo not drawn)
-logMIC [1]: 4.469 | -logMIC [2]: 4.399 | -logMIC [3]: 4.658 | MIC [3]: 0.022 ng/mL (≈ 0.0438 nM) | -logMIC [4]: 4.586

CCOC(=O)C1(C(C)=O)C(c2ccc(N(C)C)cc2)N1c1ccc(/N=N/c2cccc(C(=O)O)c2)cc1 (stereo not drawn)
-logMIC [1]: 4.398 | -logMIC [2]: 4.337 | -logMIC [3]: 4.553 | MIC [3]: 0.028 ng/mL (≈ 0.0559 nM) | -logMIC [4]: 4.495

CCOC(=O)C1(C(C)=O)C(c2ccc(N(C)C)cc2)N1c1ccc(/N=N/c2ccc([N+](=O)[O-])cc2)cc1 (stereo not drawn)
-logMIC [1]: 4.445 | -logMIC [2]: 4.378 | -logMIC [3]: 4.586 | MIC [3]: 0.0259 ng/mL (≈ 0.0517 nM) | -logMIC [4]: 4.524
